Data as given in ChEMBL document CHEMBL1156446, “c-Src protein kinase inhibitors block assembly and maturation of dengue virus” (Proc Natl Acad Sci U S A, 2007).
Activity calls are given as the source filed them. The rule behind the calls is not given here.

Key:
Dengue virus [1] = test: Antiviral activity against Dengue virus infected in african green monkey Vero cells administered before viral challenge after 3 days by viral plaque assay; type: functional, organism-based
How it was run: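 Monolayers seeded at 1 × 10^4 cells per well were pretreated for 180 min at 37°C with inhibitor at two noncytotoxic concentrations. They were then inoculated with DENV at moi 1 for 60 min at 37°C. Supernatant harvested 3 days postinfection was titrated by plaque assay. Activity was called at ≥five-fold (0.7 log) titer decrease.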

Dengue virus [2] = test: Antiviral activity against Dengue virus infected in african green monkey Vero cells administered after viral challenge after 3 days by viral plaque assay; type: functional, organism-based
How it was run: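 Cells were seeded at 1 × 10^4 per well and infected with DENV at moi 1. Protein kinase inhibitors were then added at two noncytotoxic concentrations, set beforehand by MTT assay in Vero cells. After 3 days, infectious yield in the supernatant was titrated by plaque assay. Activity was called at ≥five-fold (0.7 log) titer decrease.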

dengue virus type 2 [3] = test: Antiviral activity against Dengue virus 2 infected in african green monkey Vero cells; type: functional, organism-based
How it was run: (§1)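 Vero, Huh-7 or C6/36 cells were infected with DENV2 at moi 1. Inhibitor was then added at noncytotoxic concentrations of 50 nM–5 μM for three days. Virus titer in the culture supernatant was measured by plaque assay.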

dengue virus type 2 [4] = test: Inhibition of Dengue virus 2 assembly in african green monkey Vero cells assessed as virus-induced membrane structures at 2.5 uM after 4 days postinfection by electron microscopy; type: functional, organism-based
How it was run: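 DENV2-infected Vero cells were treated with 2.5 μM inhibitor, with DMSO-treated infected cells and DMSO-treated mock-infected cells as controls. At 4 days postinfection, cells were fixed in 2.5% glutaraldehyde plus 2.0% paraformaldehyde at 4°C for 24 h. Samples were embedded, sectioned and examined by transmission electron microscopy for virus particles and virus-induced membranes.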

Dengue virus [5] = test: Inhibition of viral spread in Dengue virus-infected african green monkey Vero cells assessed as accumulation of viral envelope protein within perinuclear region at 2.5 uM after 5 days by immunofluorescence assay relative to control; type: functional, organism-based
How it was run: (§2)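 Vero, Huh-7 or C6/36 cells were infected with DENV2 at moi 1 and then treated with 2.5 μM inhibitor or DMSO. Cells were fixed at days 4, 5 and 6 postinfection and stained for envelope protein by immunofluorescence. Envelope localization, including perinuclear accumulation, and infection of surrounding cells were compared with the DMSO control.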

[6] = Inhibition of PDGFR
Dengue virus [7] = test: Inhibition of viral spread in Dengue virus-infected human Huh7 cells assessed as accumulation of viral envelope protein within perinuclear region at 2.5 uM after 4 days by immunofluorescence assay relative to control; type: functional, organism-based; details: Huh-7; how it was run: as §2
Dengue virus [8] = test: Inhibition of viral spread in Dengue virus-infected asian tiger mosquito C6/36 cells assessed as accumulation of viral envelope protein within perinuclear region at 2.5 uM after 5 days by immunofluorescence assay relative to control; type: functional, organism-based; how it was run: as §2
Dengue virus [9] = test: Inhibition of viral spread in Dengue virus-infected asian tiger mosquito C6/36 cells assessed as accumulation of viral envelope protein within perinuclear region at 2.5 uM after 6 days by immunofluorescence assay relative to control; type: functional, organism-based; how it was run: as §2
[10] = Inhibition of p38 MAPK
dengue virus type 3 = test: Antiviral activity against Dengue virus 3 H87 infected in african green monkey Vero cells; type: functional, organism-based
dengue virus type 2 [11] = test: Antiviral activity against Dengue virus 2 infected in human Huh7 cells; type: functional, organism-based; details: Huh-7; how it was run: as §1
dengue virus type 4 = test: Antiviral activity against Dengue virus 4 H241 infected in african green monkey Vero cells; type: functional, organism-based
Dengue virus [12] = test: Inhibition of viral spread in Dengue virus-infected asian tiger mosquito C6/36 cells assessed as accumulation of viral envelope protein within perinuclear region at 2.5 uM after 4 days by immunofluorescence assay relative to control; type: functional, organism-based; how it was run: as §2
Dengue virus [13] = test: Inhibition of viral spread in Dengue virus-infected african green monkey Vero cells assessed as accumulation of viral envelope protein within perinuclear region at 2.5 uM after 4 days by immunofluorescence assay relative to control; type: functional, organism-based; how it was run: as §2
dengue virus type 1 = test: Antiviral activity against Dengue virus 1 Hawaii infected in african green monkey Vero cells; type: functional, organism-based
dengue virus type 2 [14] = test: Antiviral activity against Dengue virus 2 infected in asian tiger mosquito C6/36 cells; type: functional, organism-based; how it was run: as §1
Dengue virus [15] = test: Inhibition of viral spread in Dengue virus-infected african green monkey Vero cells assessed as accumulation of viral envelope protein within perinuclear region at 2.5 uM after 6 days by immunofluorescence assay relative to control; type: functional, organism-based; how it was run: as §2
Dengue virus [16] = test: Inhibition of viral spread in Dengue virus-infected human Huh7 cells assessed as accumulation of viral envelope protein within perinuclear region at 2.5 uM after 5 days by immunofluorescence assay relative to control; type: functional, organism-based; details: Huh-7; how it was run: as §2
Modoc virus = test: Antiviral activity against Modoc virus M544 infected in african green monkey Vero cells; type: functional, organism-based
Dengue virus [17] = test: Inhibition of viral spread in Dengue virus-infected human Huh7 cells assessed as accumulation of viral envelope protein within perinuclear region at 2.5 uM after 6 days by immunofluorescence assay relative to control; type: functional, organism-based; details: Huh-7; how it was run: as §2
Poliovirus 1 = test: Antiviral activity against Poliovirus 1 infected in african green monkey Vero cells; type: functional, organism-based
dengue virus type 2 [18] = test: Antiviral activity against Dengue virus 2 NGC infected in african green monkey Vero cells after 3 days by immunofluorescence assay; type: functional, organism-based; details: 72 h
How it was run: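 DENV2 NGC was adsorbed to Vero monolayers at moi 1 for 60 min at 37°C with 5% CO2, then washed with PBS. Inhibitor was added at 0.02–10 μM final in 0.25% DMSO and incubated for 3 days. Cells were fixed and stained with anti-E mAb, FITC secondary and DAPI. Infected cells were counted in four automated-microscope fields per well and compared with DMSO-treated infected wells. IC50 came from nonlinear regression.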

## Brc1c(Br)c(Br)c2[nH]nnc2c1Br
Dengue virus [1]
  Activity: Active
Dengue virus [2]
  Activity: Active

## CC(C)(C)c1nc2c3ccc(F)cc3c3c(=O)[nH]ccc3c2[nH]1
Dengue virus [1]
  Activity: Active

## O=C1Cc2c([nH]c3ccc(Br)cc23)-c2ccccc2N1
Dengue virus [2]
  Activity: Active

## NC(=O)c1cccc(-c2cc(Nc3ccc(OC(F)(F)F)cc3)ncn2)c1
Dengue virus [1]
  Activity: Active
Dengue virus [2]
  Activity: Active

## Cc1nc(Nc2ncc(C(=O)Nc3c(C)cccc3Cl)s2)cc(N2CCN(CCO)CC2)n1 [DASATINIB]
Dengue virus type 2 [3]
  Activity: Dose-dependent effect
Dengue virus type 2 [4]
  Activity: Active
Dengue virus [5]
  Activity: Active
[6]
  IC50: 28 nM
Dengue virus [7]
  Activity: Active
Dengue virus [8]
  Activity: Active
Dengue virus [9]
  Activity: Active
[10]
  IC50: 100 nM
Dengue virus type 3
  Activity: Dose-dependent effect
Dengue virus type 2 [11]
  Activity: Dose-dependent effect
Dengue virus type 4
  Activity: Dose-dependent effect
Dengue virus [12]
  Activity: Active
Dengue virus [2]
  Activity: Active
Dengue virus [13]
  Activity: Active
Dengue virus type 1
  Activity: Dose-dependent effect
Dengue virus type 2 [14]
  Activity: Dose-dependent effect
Dengue virus [15]
  Activity: Active
Dengue virus [16]
  Activity: Active
Modoc virus
  Activity: Dose-dependent effect
Dengue virus [17]
  Activity: Active
Poliovirus 1
  Activity: inactive

## CNc1ncc2c(n1)N(C)C(=O)N(c1cc(NC(=O)c3cc(-n4cnc(C)c4)cc(C(F)(F)F)c3)ccc1C)C2
Dengue virus [1]
  Activity: Active
Dengue virus [2]
  Activity: Active

## O=C(O)c1cc(N(Cc2ccccc2O)Cc2cc(O)ccc2O)ccc1O
Dengue virus [2]
  Activity: Active

## O=S(=O)(c1cccc2c(I)cccc12)N1CCCNCC1
Dengue virus [2]
  Activity: Active

## CN1CCN(CCOc2cc(OC3CCOCC3)c3c(Nc4c(Cl)ccc5c4OCO5)ncnc3c2)CC1
Dengue virus type 2 [3]
  Activity: Dose-dependent effect
Dengue virus [5]
  Activity: Active
Dengue virus [7]
  Activity: Active
Dengue virus [8]
  Activity: Active
Dengue virus [9]
  Activity: Active
Dengue virus type 2 [11]
  Activity: Dose-dependent effect
Dengue virus [12]
  Activity: Active
Dengue virus [2]
  Activity: Active
Dengue virus [13]
  Activity: Active
Dengue virus type 2 [14]
  Activity: Dose-dependent effect
Dengue virus [15]
  Activity: Active
Dengue virus [16]
  Activity: Active
Dengue virus [17]
  Activity: Active

## Cc1ccc(NC(=O)c2ccc(CN3CCN(C)CC3)cc2)cc1Nc1nccc(-c2cccnc2)n1
Dengue virus [1]
  Activity: Active

## COc1cc2ncnc(Nc3ccc(Oc4ccccc4)cc3)c2cc1OC
Dengue virus [1]
  Activity: Active
Dengue virus [2]
  Activity: Active

## COc1c(C)c2c(c(O)c1C/C=C(\C)CCC(=O)O)C(=O)OC2 [MYCOPHENOLIC ACID]
Dengue virus type 2 [18]
  EC50: 5700 nM

## CCN(CC)CCNC(=O)c1c(C)[nH]c(/C=C2\C(=O)Nc3ccc(Cl)cc32)c1C
Dengue virus [2]
  Activity: Active

## N#C/C(=C\c1ccc(O)c(O)c1)C(N)=O
Dengue virus [2]
  Activity: Active

## O=C(O)c1cc(NCc2cc(O)ccc2O)ccc1O
Dengue virus [2]
  Activity: Active

## COc1cc2ncnc(Nc3cccc(Br)c3)c2cc1OC
Dengue virus [2]
  Activity: Active

## Cn1cc(/C=C2\C(=O)Nc3ccc(S(N)(=O)=O)cc32)c2ccccc21
Dengue virus [1]
  Activity: Active
Dengue virus [2]
  Activity: Active

## Cc1ccc(Nc2nccc(-c3ccccc3)n2)cc1F
Dengue virus [1]
  Activity: Active
